# Measured values published in ChEMBL document CHEMBL3045616, “Synthetic pyrazole derivatives as growth inhibitors of some phytopathogenic fungi” (J Agric Food Chem, 2007).
# Legend:
# [1] = tested on: Pyricularia grisea; experiment: microbe, parasite or virus in culture; assay type: functional; conditions: ATCC 64413, 120 h, read-out: GI
# [2] = tested on: Pyricularia grisea; experiment: microbe, parasite or virus in culture; assay type: functional; conditions: ATCC 64413, 120 h, read-out: GI; remark: listed apart in the source
# [3] = tested on: Botrytis cinerea; experiment: Antifungal activity against logarithmic phase of Botryotinia fuckeliana ATCC 48339 assessed as growth inhibition at 100 ug/ml measured at 5 days post-drug treatment; assay type: functional; conditions: ATCC 48339, 120 h, read-out: GI
# How it was run: (§1)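 Log-phase mycelium (from 10 mm stationary-phase disks grown on cellophane over PDA, pH 5.6, 26 ± 1 °C) moved to PDA with compound added from DMSO stock at 45 °C. Final concentrations were 10, 50 or 100 µg mL^-1, with 0.1% DMSO in test and control media. Colony diameter was read daily for 5 days, in triplicate, as % of untreated control.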
# [4] = tested on: Botrytis cinerea; experiment: Antifungal activity against logarithmic phase of Botryotinia fuckeliana ATCC 48339 assessed as growth inhibition at 50 ug/ml measured at 5 days post-drug treatment; assay type: functional; conditions: ATCC 48339, 120 h, read-out: GI
# How it was run: as §1
# [5] = tested on: Botrytis cinerea; experiment: Antifungal activity against logarithmic phase of Botryotinia fuckeliana ATCC 48339 assessed as growth inhibition at 10 ug/ml measured at 5 days post-drug treatment; assay type: functional; conditions: ATCC 48339, 120 h, read-out: GI
# How it was run: as §1
# [6] = tested on: Globisporangium ultimum; experiment: Antifungal activity against logarithmic phase of Pythium ultimum ATCC 58812 assessed as growth inhibition at 100 ug/ml measured at 5 days post-drug treatment; assay type: functional; conditions: ATCC 58812, 120 h, read-out: GI
# How it was run: as §1
# [7] = tested on: Globisporangium ultimum; experiment: Antifungal activity against logarithmic phase of Pythium ultimum ATCC 58812 assessed as growth inhibition at 50 ug/ml measured at 5 days post-drug treatment; assay type: functional; conditions: ATCC 58812, 120 h, read-out: GI
# How it was run: as §1
# [8] = tested on: Globisporangium ultimum; experiment: Antifungal activity against logarithmic phase of Pythium ultimum ATCC 58812 assessed as growth inhibition at 10 ug/ml measured at 5 days post-drug treatment; assay type: functional; conditions: ATCC 58812, 120 h, read-out: GI
# How it was run: as §1
# [9] = tested on: Pyricularia grisea; experiment: microbe, parasite or virus in culture; assay type: functional; conditions: ATCC 64413, 120 h, read-out: GI; remark: listed apart in the source
# [10] = tested on: Pyricularia grisea; experiment: microbe, parasite or virus in culture; assay type: functional, organism-based; conditions: ATCC 64413, 120 h
# [11] = tested on: Globisporangium ultimum; experiment: Antifungal activity against logarithmic phase of Pythium ultimum Trow ATCC 58812 assessed as growth inhibition measured at 5 days post-drug treatment; assay type: functional, organism-based; conditions: ATCC 58812, 120 h
# How it was run: (§2)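 Log-phase mycelium grown on cellophane over PDA (pH 5.6, 26 ± 1 °C) moved to PDA containing compound at 10, 50 and 100 µg mL^-1 final, with 0.1% DMSO in test and control media. Colony diameter was measured daily for 5 days, in triplicate, relative to untreated controls. IC50 came from curves of activity (%) versus log inhibitor concentration.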
# [12] = tested on: Botrytis cinerea; experiment: Antifungal activity against logarithmic phase of Botryotinia fuckeliana ATCC 48339 assessed as growth inhibition measured at 5 days post-drug treatment; assay type: functional, organism-based; conditions: ATCC 48339, 120 h
# How it was run: as §2
SMILES,inhibition of growth at 100 µg/mL [1],inhibition of growth at 50 µg/mL [2],inhibition of growth at 100 µg/mL [3],inhibition of growth at 50 µg/mL [4],inhibition of growth at 10 µg/mL [5],inhibition of growth at 100 µg/mL [6],inhibition of growth at 50 µg/mL [7],inhibition of growth at 10 µg/mL [8],inhibition of growth at 10 µg/mL [9],IC50 [10],IC50 [11],IC50 [12]
Cc1c(C(=O)O)c(C(=O)NC(C)(C)C)nn1-c1c(Cl)cc(C(F)(F)F)cc1Cl,24.4%,20.6%,27.5%,22.6%,17.3%,54.7%,37.9%,1.9%,,,,
O=c1c2cn[nH]c2[nH]c(=S)n1-c1cccc(Cl)c1,5%,1%,27.3%,8.5%,,10.8%,4.1%,2.2%,,,,
Cc1onc(C(=O)NC(C)(C)C)c1C(=O)O,,,18.2%,13.3%,4.3%,40.2%,15.8%,9.7%,,,,
CCOC(=O)c1cn[nH]c1NC(=S)NC1CCCCC1,36%,26.7%,,,,63.9%,59%,44.4%,29.8%,,,
CCn1c(=S)[nH]c2[nH]ncc2c1=O,4.1%,3.6%,,,,,,,,,,
O=c1c2cn[nH]c2[nH]c(=S)n1-c1ccc([N+](=O)[O-])cc1,,,2.1%,,,13.7%,8.7%,4.6%,,,,
CCNC(=S)Nc1[nH]ncc1C(=O)OCC,28.9%,18.1%,,,,20%,,,13.8%,,,
CCOC(=O)c1cn[nH]c1NC(=S)Nc1cccc(C(F)(F)F)c1,51%,46.3%,23.2%,,,28%,24.2%,23%,29.4%,224 µM,,
Cc1onc(C(=O)NC2CC2)c1C(=O)O,8.97%,2.3%,,,3.8%,53.5%,46.6%,46%,,,,
CCOC(=O)c1cn[nH]c1NC(=S)Nc1ccc([N+](=O)[O-])cc1,17.7%,15.6%,37.9%,33%,13.2%,63.4%,36%,27.2%,13%,,,
COC(=O)c1c(C(=O)O)nn(C)c1C,8.4%,,3.3%,,,,,,,,,
Cc1cccc2sc3nncn3c12 [TRICYCLAZOLE],62%,24%,,,,,,,0%,474 µM,,
COC(=O)c1c(C(=O)NC2CC2)nn(C)c1C,3.4%,,3.2%,4%,,7.7%,4.3%,4.8%,,,,
CCCCNC(=S)Nc1[nH]ncc1C(=O)OCC,10%,8.6%,32.4%,15.1%,4.7%,10.4%,,,,,,
O=c1c2cn[nH]c2[nH]c(=S)n1-c1ccc(Cl)cc1,,,31.7%,,,37.8%,12.2%,1.7%,,,,
CCOC(=O)c1c[nH]nc1N=C(S)Nc1ccc(Cl)cc1,36.7%,33.6%,46.2%,21%,,61.5%,52.9%,38%,21.4%,,,
O=c1c2cn[nH]c2[nH]c(=S)n1-c1cccc(C(F)(F)F)c1,4.1%,1.4%,7.2%,1%,0.5%,57.8%,34.5%,17.2%,,,,
Cc1c(C(=O)O)c(C(=O)NC(C)(C)C)nn1-c1ccccc1,13.9%,3.8%,60.5%,43.1%,39.5%,83.4%,82.3%,12.1%,0.6%,,79 µM,
Cc1[nH]nc(C(=O)NC2CC2)c1C(=O)O,9%,5.9%,19.2%,10.6%,,39.9%,32.9%,3.2%,3.6%,,,
CCOC(=O)c1cn[nH]c1NC(=S)Nc1cccc(Cl)c1,26%,18%,76.2%,56.8%,56%,60.8%,38.1%,32.9%,16.6%,,,31 µM
O=C(Nc1ccccc1)c1ccccc1I [BENODANIL],,,97.6%,91.2%,6.3%,,,,,,,66 µM
O=c1c2cn[nH]c2[nH]c(=S)n1-c1ccc(Br)cc1,20%,18%,,,,61.8%,22.5%,,,,,
CCOC(=O)c1cn[nH]c1NC(=S)NCc1ccccc1,41.4%,35.6%,32%,26%,0%,38.3%,34.6%,3.7%,15.8%,,,
CCOC(=O)c1cn[nH]c1NC(=S)Nc1ccc(Br)cc1,27.2%,27.1%,16.3%,,,3.1%,2%,,16.1%,,,
CCOC(=O)c1cn[nH]c1NC(=S)Nc1ccccc1Cl,67%,60.9%,36%,30.9%,4.3%,70%,68.7%,66.5%,48.7%,48 µM,,
Cc1c(C(=O)O)c(C(=O)NC2CC2)nn1C,8.6%,4.3%,19.8%,9.9%,3%,11.4%,6.6%,,,,,
O=c1c2cn[nH]c2[nH]c(=S)n1Cc1ccccc1,44.4%,23.4%,31.9%,23.4%,13.5%,78%,64.6%,44.1%,0.5%,,66 µM,
O=c1c2cn[nH]c2[nH]c(=S)n1-c1ccccc1Cl,,,66.2%,63.8%,40%,,,,,,,83 µM
Cc1c(C(=O)O)c(C(=O)NC(C)(C)C)nn1C,5.8%,4.1%,61.9%,9.6%,,41.3%,12.5%,,0.9%,,,
COC(=O)N(OC)c1ccccc1COc1ccn(-c2ccc(Cl)cc2)n1 [PYRACLOSTROBIN],,,,,,100%,100%,100%,,,< 10 µM,
